Assay results as given in ChEMBL document CHEMBL1138881, “Application of phosphoramidate ProTide technology significantly improves antiviral potency of carbocyclic adenosine derivatives” (J Med Chem, 2006).

Assays:
[1] = test system: Human immunodeficiency virus 2; test: Antiviral activity against HIV2 ROD in MT4 cells; type: functional, organism-based; conditions: Human immunodeficiency virus 2, ROD
Procedure, shortened: (§1)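 MT-4 cells at 4.5 × 10⁵ cells/mL were infected with 100 CCID₅₀/mL of HIV-1 or HIV-2. Viable cells were then counted after trypan blue staining, and EC₅₀ was derived from these viable-cell counts.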

[2] = test system: MT4; test: Cytotoxicity against MT4 cells; type: functional; conditions: Homo sapiens
Procedure, shortened: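 Exponentially growing MT-4 cells were resuspended at 5 × 10⁵ cells/mL in RPMI 1640 with 20% FBS and 20% IL-2. They were infected with HIV-1 IIIB (100 × TCID₅₀ per well) for 1 h at 37 °C, with mock-infected cells run in parallel. The suspension was diluted 6-fold onto serially diluted compound and incubated for 5 days at 37 °C in 5% CO₂. MTS staining was read at 492 nm.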

[3] = test system: Human immunodeficiency virus 1; test: Antiviral activity against HIV1 3B in MT4 cells; type: functional, organism-based; conditions: Human immunodeficiency virus 1, 3B; procedure, shortened: as §1
[4] = test system: HepG2; test: Cytotoxicity against HepG2 2.2.15 cells; type: functional; conditions: Homo sapiens
Procedure, shortened: (§2)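 HepG2 2.2.15 cells, which produce HBV constitutively, were seeded at 5 × 10³ per well. Drug-containing medium was replaced every other day for 9 days. Virions in the supernatant were captured on anti-HBsAg plates, and their DNA was quantified by PCR against an HBV standard curve and normalized to untreated cells. For cell growth, monolayers were ethanol-fixed and stained with bisbenzimide H33342, and fluorescence was compared with untreated cells. SI = CC₅₀/EC₅₀.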

[5] = test system: Hepatitis B virus; test: Antiviral activity against HBV in HepG2 2.2.15 cells; type: functional, organism-based; procedure, shortened: as §2
[6] = test system: CEM cells (Homo sapiens); test: Cytotoxicity against CEM cells
[7] = test system: Cynomolgus monkey; test: Metabolic stability in cynomolgus monkey intestine S9 fraction; type: ADME, Macaca fascicularis
Procedure, shortened: (§3)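 Pooled cynomolgus S9 (liver or intestinal segments), test compound 10 µM final, 37 °C, DMSO <1% final; reaction started with NADPH 2.5 mM final. Aliquots taken at 0 (preincubation), 10, 20, 30 and 60 min, quenched with cold acetonitrile, centrifuged; supernatant parent measured by LC/MS/MS. Stability given as % remaining from pre- vs postincubation peak areas.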

[8] = test system: Cynomolgus monkey; test: Metabolic stability in cynomolgus monkey liver S9 fraction; type: ADME, Macaca fascicularis; procedure, shortened: as §3
[9] = test system: Human immunodeficiency virus 2; test: Antiviral activity against HIV2 ROD in CEM cells; type: functional, organism-based; conditions: Human immunodeficiency virus 2, ROD, CCRF-CEM
Procedure, shortened: (§4)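 CEM cells at 4.5 × 10⁵ cells/mL were infected with 100 CCID₅₀/mL of HIV-1 or HIV-2. Giant-cell formation was scored microscopically. EC₅₀ was the concentration preventing syncytium formation by 50%.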

[10] = test system: Human immunodeficiency virus 1; test: Antiviral activity against HIV1 3B in CEM cells; type: functional, organism-based; conditions: Human immunodeficiency virus 1, 3B, CCRF-CEM; procedure, shortened: as §4

| Structure (SMILES) | EC50 [1] [µM] | CC50 [2] [µM] | EC50 [3] [µM] | CC50 [4] [µM] | EC50 [5] [µM] | CC50 [6] [µM] | Stability [7] [%] | Stability [8] [%] | EC50 [9] [µM] | EC50 [10] [µM] |
| --- | --- | --- | --- | --- | --- | --- | --- | --- | --- | --- |
| COC(=O)[C@H](CCCCN)NP(=O)(OC[C@H]1C=C[C@@H](n2cnc3c(N)ncnc32)C1)Oc1ccccc1.O=C(O)C(F)(F)F (stereo partly specified) | 27.2 | > 25 | 15.2 | > 100 | 2 | > 250 | 17 | 95 | 150 | 25 |
| COC(=O)[C@H](C)NP(=O)(OC[C@H]1CC[C@@H](n2cnc3c(N)ncnc32)C1)Oc1ccccc1 (stereo partly specified) | – | > 12.5 | 1.8 | > 2 | 0.6 | – | – | – | – | – |
| COC(=O)[C@@H](CCSC)NP(=O)(OC[C@H]1C=C[C@@H](n2cnc3c(N)ncnc32)C1)Oc1ccccc1 (stereo partly specified) | 3.48 | > 25 | 2.5 | > 2 | 0.22 | 211 | – | – | 7.87 | 7.67 |
| COC(=O)[C@@H](Cc1ccccc1)NP(=O)(OC[C@H]1C=C[C@@H](n2cnc3c(N)ncnc32)C1)Oc1ccccc1 (stereo partly specified) | 5.93 | > 40 | 2.8 | 200 | 0.7 | 108 | – | – | 8.67 | 9 |
| CCOC(=O)[C@H](C)NP(=O)(OC[C@H]1C=C[C@@H](n2cnc3c(N)ncnc32)C1)Oc1ccccc1 (stereo partly specified) | – | > 25 | 0.017 | 22 | 0.02 | – | 39 | 15 | – | – |
| COC(=O)[C@H](Cc1ccccc1)NP(=O)(OC[C@H]1C=C[C@@H](n2cnc3c(N)ncnc32)C1)Oc1ccccc1 (stereo partly specified) | – | 16 | 0.1 | 9 | 0.0045 | – | – | – | – | – |
| C[C@H](NP(=O)(OC[C@H]1C=C[C@@H](n2cnc3c(N)ncnc32)C1)Oc1ccccc1)C(=O)OC(C)(C)C (stereo partly specified) | 3.08 | < 25 | < 0.26 | 170 | 0.25 | 130 | 96 | 1 | 3.67 | 2.93 |
| CC(C)OC(=O)[C@H](C)NP(=O)(OC[C@H]1C=C[C@@H](n2cnc3c(N)ncnc32)C1)Oc1ccccc1 (stereo partly specified) | 0.22 | 91.4 | 0.15 | > 2 | 0.006 | 84 | 90 | 8 | 0.25 | 0.3 |
| Nc1ncnc2c1ncn2[C@@H]1C=C[C@H](CO)C1 | – | > 100 | 80 | > 200 | 0.98 | – | – | – | – | – |
| COC(=O)[C@@H](NP(=O)(OC[C@H]1C=C[C@@H](n2cnc3c(N)ncnc32)C1)Oc1ccccc1)C(C)C (stereo partly specified) | 1.05 | < 25 | 0.64 | 120 | 0.02 | 167 | 91 | 2 | 4.5 | 1 |
| COC(=O)[C@H](C)NP(=O)(OC[C@H]1C=C[C@@H](N2C=NC3C(N)=NC=NC32)C1)Oc1ccc(C(F)(F)F)cc1 (stereo partly specified) | 0.046 | 5.87 | 0.035 | 0.72 | < 0.0032 | 6.4 | – | – | 0.06 | 0.06 |
| COC(=O)c1ccc(OP(=O)(N[C@@H](C)C(=O)OC)OC[C@H]2C=C[C@@H](n3cnc4c(N)ncnc43)C2)cc1 (stereo partly specified) | 0.056 | > 4 | 0.12 | > 2 | 0.004 | 12.9 | 48 | 7 | 0.13 | 0.13 |
| COC(=O)[C@@H](CC(C)C)NP(=O)(OC[C@H]1C=C[C@@H](n2cnc3c(N)ncnc32)C1)Oc1ccccc1 (stereo partly specified) | 0.93 | < 16 | < 1 | > 2 | 0.13 | 88.5 | – | – | 3.5 | 1.6 |
| COC(=O)[C@H]1CCCN1P(=O)(OC[C@H]1C=C[C@@H](n2cnc3c(N)ncnc32)C1)Oc1ccccc1 (stereo partly specified) | 105 | 227 | 117 | > 2 | > 2 | ≥ 250 | – | – | 105 | 110 |
| C[C@H](NP(=O)(OC[C@H]1C=C[C@@H](n2cnc3c(N)ncnc32)C1)Oc1ccccc1)C(=O)OCc1ccccc1 (stereo partly specified) | – | 255 | 0.009 | 5 | 0.0075 | – | 0 | 0 | – | – |
| Nc1ncnc2c1ncn2[C@@H]1CC[C@H](CO)C1 | – | > 10 | > 10 | > 200 | 61 | – | – | – | – | – |
| COC(=O)C[C@@H](NP(=O)(OC[C@H]1C=C[C@@H](n2cnc3c(N)ncnc32)C1)Oc1ccccc1)C(=O)OC (stereo partly specified) | 3.71 | > 10 | 2.1 | > 2 | 0.02 | ≥ 250 | – | – | 15 | 5 |
| COC(=O)[C@H](C)NP(=O)(OC[C@H]1C=C[C@@H](n2cnc3c(N)ncnc32)C1)Oc1ccc(Cl)c(Cl)c1 (stereo partly specified) | 0.076 | > 4 | 0.077 | > 2 | 0.005 | 13 | – | – | 0.11 | 0.09 |
| COC(=O)[C@H](C)NP(=O)(OC[C@H]1C=C[C@@H](n2cnc3c(N)ncnc32)C1)Oc1ccc([N+](=O)[O-])cc1 (stereo partly specified) | 0.17 | 10 | 0.12 | > 2 | 0.007 | 17.4 | – | – | 0.1 | 0.1 |
| COC(=O)[C@H](C)NP(=O)(OC[C@H]1C=C[C@@H](n2cnc3c(N)ncnc32)C1)Oc1cccc(C(F)(F)F)c1 (stereo partly specified) | – | – | – | – | – | – | 92 | 45 | – | – |
| COC(=O)[C@H](NP(=O)(OC[C@H]1C=C[C@@H](n2cnc3c(N)ncnc32)C1)Oc1ccccc1)C(C)C (stereo partly specified) | 14.2 | > 16 | 2.3 | > 200 | 0.6 | 230 | – | – | 10 | 7.5 |
| COC(=O)[C@H](Cc1ccc(OC(C)(C)C)cc1)NP(=O)(OC[C@H]1C=C[C@@H](n2cnc3c(N)ncnc32)C1)Oc1ccccc1 (stereo partly specified) | 0.13 | 19.8 | 0.11 | > 2 | 0.026 | 79.7 | – | – | 5.5 | 3 |
| COC(=O)[C@@H](C)NP(=O)(OC[C@H]1C=C[C@@H](n2cnc3c(N)ncnc32)C1)Oc1ccccc1 (stereo partly specified) | – | > 100 | 2.05 | > 200 | 0.0265 | – | 94 | 41 | – | – |
| Nc1ncnc2c1ncn2[C@H]1C=C[C@@H](CO)C1 | – | > 500 | 15 | > 200 | 52 | – | – | – | – | – |
| COC(=O)[C@@H]1CCCN1P(=O)(OC[C@H]1C=C[C@@H](n2cnc3c(N)ncnc32)C1)Oc1ccccc1 (stereo partly specified) | 21 | > 10 | 5.28 | > 2 | 0.51 | 92.1 | – | – | 7.5 | 3.5 |
| CCOC(=O)c1ccccc1OP(=O)(N[C@@H](C)C(=O)OC)OC[C@H]1C=C[C@@H](n2cnc3c(N)ncnc32)C1 (stereo partly specified) | – | < 4 | < 0.26 | 12 | 0.004 | 4.17 | 80 | 25 | 0.057 | 0.053 |
| COC(=O)[C@@H](Cc1c[nH]c2ccccc12)NP(=O)(OC[C@H]1C=C[C@@H](n2cnc3c(N)ncnc32)C1)Oc1ccccc1 (stereo partly specified) | 21.9 | > 40 | 13.3 | > 2 | 0.2 | 93.4 | – | – | 25 | 20 |
| Nc1ncnc2c1ncn2[C@H]1CC[C@@H](CO)C1 | – | > 125 | 50 | > 200 | 33 | – | – | – | – | – |
| COC(=O)[C@H](C)NP(=O)(OC[C@@H]1C=C[C@H](n2cnc3c(N)ncnc32)C1)Oc1ccccc1 (stereo partly specified) | – | 3.7 | 0.3 | 5.4 | 4 | – | – | – | – | – |
| COC(=O)[C@H](C)NP(=O)(OC[C@H]1C=C[C@@H](n2cnc3c(N)ncnc32)C1)Oc1ccc(Cl)cc1 (stereo partly specified) | 0.018 | 2 | 0.009 | > 2 | 0.003 | 3.11 | – | – | 0.047 | 0.015 |
